An excerpt weighted towards active compounds, which were near 12% of everything screened.
Wee1 degr inh: blocks degradation of human Wee1 kinase. HeLa Luc-Wee1K328M stability, luciferase luminescence; 100% = proteasome inhibitor MG132 effect. actives 1.2% (n = 220,000). AID 1321. reporter increase, % at 5 µM;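 active = activation above the mean of all tested compounds plus 3 SD, set per screening run, cut at about 8.8% in these data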;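 also: cells exposed to compound for 20 h before luminescence read; 0% = DMSO alone and 100% = MG132 at 30 µM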
PKD1 inh: blocks activity of human protein kinase D1. PKD1 kinase fluorescence polarization assay. inhibition, % (test concentration not listed). actives 0.056% (n = 200,000)
Target sequence (Q15139 whole entry, looked up): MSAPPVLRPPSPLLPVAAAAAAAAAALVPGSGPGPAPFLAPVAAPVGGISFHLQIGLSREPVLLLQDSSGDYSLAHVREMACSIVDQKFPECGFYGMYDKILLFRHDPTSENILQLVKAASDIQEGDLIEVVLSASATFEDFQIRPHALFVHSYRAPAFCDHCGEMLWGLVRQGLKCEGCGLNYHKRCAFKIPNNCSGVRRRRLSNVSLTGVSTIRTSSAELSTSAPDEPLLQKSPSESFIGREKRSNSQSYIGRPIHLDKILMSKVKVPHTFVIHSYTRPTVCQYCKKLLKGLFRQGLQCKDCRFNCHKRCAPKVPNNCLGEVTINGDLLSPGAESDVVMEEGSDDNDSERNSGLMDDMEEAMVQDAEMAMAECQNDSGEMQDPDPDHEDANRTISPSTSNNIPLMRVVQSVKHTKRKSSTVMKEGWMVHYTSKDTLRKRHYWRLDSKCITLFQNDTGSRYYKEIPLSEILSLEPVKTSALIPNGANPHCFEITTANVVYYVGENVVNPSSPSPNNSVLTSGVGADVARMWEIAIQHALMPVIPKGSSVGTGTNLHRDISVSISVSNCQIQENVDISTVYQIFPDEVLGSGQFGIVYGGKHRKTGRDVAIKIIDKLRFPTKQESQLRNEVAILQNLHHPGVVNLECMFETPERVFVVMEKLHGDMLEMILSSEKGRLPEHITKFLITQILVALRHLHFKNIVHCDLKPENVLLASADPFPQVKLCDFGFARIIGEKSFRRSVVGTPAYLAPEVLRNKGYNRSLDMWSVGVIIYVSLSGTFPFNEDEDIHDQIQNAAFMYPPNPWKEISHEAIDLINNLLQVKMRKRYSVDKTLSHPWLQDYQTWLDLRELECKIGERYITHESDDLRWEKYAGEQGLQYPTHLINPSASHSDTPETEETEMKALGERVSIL
Rad51 HR inh: blocks human Rad51 in homologous recombination. Q06609. hRad51 DNA strand exchange, fluorescence dequenching. inhibition, % at 10 µM. actives 0.085% (n = 200,000);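 active = inhibition above 40% at the single screening dose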;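 also: 0% = DMSO control wells and 100% = blanks with heterologous ssDNA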
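System: human Rad51 nucleoprotein filaments preassembled on unlabelled ssDNA. Reagent: labelled 47-mer dsDNA for strand exchange. Schedule: 30-min compound preincubation and 15-min exchange, both room temperature. Measured by: FRET fluorescence dequenching, excitation 485 nm, emission 520 nm. Read-out: Fluorescence-based percent inhibition, control- and blank-normalised. Benchmarks: plate controls and plate blanks.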
L major viab: inhibitors of Leishmania major promastigote growth; Leishmania major promastigotes, resazurin fluorescence viability; inhibition, % at 10 µM; actives 9% (n = 200,000);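 also: promastigotes grown with compound for 44 hours at 28 °C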
CHOP inh: CHOP inhibition in unfolded protein response. CHO-K1 CHOP-promoter luciferase, tunicamycin-induced, 15-18 h. inhibition, % at 10 µM. actives 3.8% (n = 220,000);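 active = compounds that reduced the stress-induced luciferase reporter signal by more than about 70% of percent inhibition, limit read from the data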;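 also: 0% = tunicamycin plus vehicle and 100% = wells without tunicamycin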
Arbovirus inh: arbovirus infection inhibition; arbovirus infection cell-based antiviral screen; inhibition, % at 10 µM; actives 0.37% (n = 200,000); in the data active = inhibition above about 30%
Wee1 stab conf: human Wee1 degradation inhibition, confirmation; activation, % at 5 µM; shares compounds with Wee1 degr inh; HeLa Luc-Wee1K328M degradation, luminescence; vehicle 0%, proteasome-blocked wells 100%; AID 1410; actives 4% (n = 1,100); in the data active = activation above about 8.9%
The depositor's hits bear a star; · = no result given. Rule as the data show it, unless noted: active = inhibition above about 50%; inactive = the rest.

SMILES | Wee1 degr inh | PKD1 inh | Rad51 HR inh | L major viab | CHOP inh | Arbovirus inh | Wee1 stab conf
CCN(CC)CCNC(=O)c1ccc(Sc2ccc(C)cc2)c(NC(C)=O)c1 | -0.2 | -1.8 | · | -2.0 | 22.7 | -12.7 | ·
CC(C)/C=N/Nc1nc2c(c(=O)n(C)c(=O)n2C)n1C | 11.6* | · | 22.9 | · | 9.9 | · | 0.4
COC(=O)C(Cc1c[nH]c2ccccc12)NC(C)=O (stereo unspecified) | 11.1* | -2.3 | -4.5 | -3.1 | 11.6 | 0.5 | -1.9
Cc1cc(C)c2c(N)c(C(=O)NC3CCCC3)sc2n1 | 6.7 | -2.4 | 1.0 | 21.8 | -33.0 | -5.4 | ·
CNc1oc(-c2ccccc2Cl)nc1C#N | 12.5* | -6.0 | 7.7 | 7.2 | 2.5 | -5.2 | 0.1
O=C(c1ccccc1Cl)N1CCC(n2cccc2)CC1 | 1.1 | · | -19.0 | · | -1.6 | · | ·
Cc1cc(N/N=C/c2ccccc2F)nc(NCc2ccccc2)n1 | 0.7 | · | · | · | 7.6 | · | ·
O=c1c(Cl)c(N2CCC3(CC2)OCCO3)cnn1C12CC3CC(CC(C3)C1)C2 | 3.4 | · | 12.2 | · | -3.6 | · | ·
O=C(c1cccc(C(F)(F)F)c1)N1CCN(C2CCCCC2)CC1 | -0.8 | -0.8 | 2.1 | 5.8 | 20.8 | -4.2 | ·
Cc1ccc(C2=NN(S(C)(=O)=O)C(c3cccs3)C2)cc1 (stereo unspecified) | 11.5* | 3.4 | -4.2 | 4.4 | 28.7 | 16.7 | 6.4
COc1ccc(N2CCC(CNC(=S)Nc3cccc(C)c3)C2)cc1 (stereo unspecified) | 11.1* | 0.8 | -6.8 | 72.4* | 1.2 | -2.7 | 0.2
Cc1ccccc1NC(=O)NC(N)=O | 14.1* | -4.3 | 0.3 | -8.8 | 9.7 | -0.3 | -1.7
COCCNc1c(-c2cc3ccc(C)c(C)c3[nH]c2=O)nc2ccccn12 | 12.9* | 1.2 | 8.4 | 5.3 | -19.5 | -6.3 | 2.2
O=C(CN1CCC(n2nnc3cc(C(F)(F)F)ccc32)CC1)Nc1ccc2c(c1)OCCO2 | 15.1* | 10.5 | 4.3 | 18.2 | 42.5 | -13.8 | 1.6
Cn1c(N)c(C(=O)COC(=O)c2ccc3c(c2)C(=O)N(c2ccc(Cl)cc2)C3=O)c(=O)n(C)c1=O | 2.8 | 0.6 | · | -5.2 | -4.1 | -0.3 | ·
C=CCn1c(SCC(=O)c2c(N)n(CCC)c(=O)n(C)c2=O)nnc1-c1ccncc1 | -1.5 | -1.7 | 3.1 | -5.8 | 4.1 | 6.2 | ·
COc1ccc(C(=O)NCC(=O)OCC(=O)c2cc(OC)c(OC)c(OC)c2)cc1OC | -2.8 | -6.8 | -2.1 | -5.4 | -14.0 | -13.2 | ·
CCOc1ccc(CC(=O)NNC(=S)NC)cc1 | 13.8* | · | -16.6 | · | -18.5 | · | -2.8
COc1ccc(OC)c(/C=N/NC(=O)CC2C(=O)NN=C2C)c1 (stereo unspecified) | 0.7 | -1.0 | 0.9 | -5.7 | 2.9 | 0.3 | ·
CCCc1cc(=O)n2[nH]c(-c3ccc(C)cc3)cc2n1 | 13.0* | 0.8 | -1.8 | 6.1 | 12.2 | -2.9 | 4.5
Cc1ccc(N=c2c([N+](=O)[O-])nn(-c3ccc4c(c3)OCCO4)n2O)cc1F | 2.1 | 2.6 | -5.0 | 23.1 | 53.5 | -4.2 | ·
COc1ccc(NC(=S)N2CCC(c3nc4ccc(Cl)cc4[nH]3)CC2)c(OC)c1 | -1.2 | 2.4 | 3.5 | -0.3 | 17.4 | -2.7 | ·
COc1cc(C(=O)NCC(=O)OCC(=O)c2ccc[nH]2)cc(OC)c1OC | 14.1* | -3.3 | 3.3 | -1.2 | 15.3 | -3.5 | -0.5
O=C1N/C(=N/S(=O)(=O)Cc2ccccc2)S/C1=C/c1ccc2c(c1)OCO2 | -1.1 | · | -16.2 | · | 15.0 | · | ·
Cc1ccc(C(=O)N2CCN(c3ccccc3)CC2)cc1S(=O)(=O)N1CCCC1 | 0.3 | -12.8 | -11.6 | -4.8 | 43.6 | 2.2 | ·
SMILES | Wee1 degr inh | PKD1 inh | Rad51 HR inh | L major viab | CHOP inh | Arbovirus inh | Wee1 stab conf
O=C(/C=C/c1cccs1)N1CCCCC1 | -4.7 | 1.7 | -2.1 | 4.5 | -22.6 | 4.5 | ·
CC(=O)Nc1ccccc1C(=O)C(=O)Nc1ccc(C)c(F)c1 | 17.8* | 4.4 | 7.1 | -1.9 | -33.4 | -7.1 | 8.0
CC(C)n1c(NCCO)nc2ccccc21 | 11.0* | -4.7 | -1.4 | 6.5 | -10.1 | 2.0 | -1.5
COc1ccc(/C=C2/SC(=O)N(CCNC(=O)CC(NC(C)=O)c3ccccc3)C2=O)cc1 (stereo unspecified) | -0.9 | · | -8.7 | · | 5.7 | · | ·
CN1CCO/C1=C(\C(Cl)=C(Cl)Cl)[N+](=O)[O-] | 2.4 | -3.5 | · | -4.1 | 6.7 | -4.4 | ·
Fc1cccc(CSc2nc3ncc(Cl)cc3[nH]2)c1 | 11.1* | · | · | · | 2.1 | · | -1.7
